Assay outcomes as filed in PubChem.
Hits are enriched below; roughly 1.2% of the tested compounds scored in any of these assays.
TNAP inh hiacc: human TNAP enzyme inhibitors, primary screen, biochemical, luminescent, high phosphate acceptor level, uHTS; AID 1135, 2008; 0.03% of 200,000 active; Alkaline phosphatase, tissue-nonspecific isozyme (Homo sapiens), P05186; inhibition, % at 20 µM; purified TNAP, CDP-star luminescence, 1 M DEA;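 active = over 50% inhibition of tissue-nonspecific alkaline phosphatase at 20 µM in the single-dose screen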
Target sequence (P05186 whole entry, looked up): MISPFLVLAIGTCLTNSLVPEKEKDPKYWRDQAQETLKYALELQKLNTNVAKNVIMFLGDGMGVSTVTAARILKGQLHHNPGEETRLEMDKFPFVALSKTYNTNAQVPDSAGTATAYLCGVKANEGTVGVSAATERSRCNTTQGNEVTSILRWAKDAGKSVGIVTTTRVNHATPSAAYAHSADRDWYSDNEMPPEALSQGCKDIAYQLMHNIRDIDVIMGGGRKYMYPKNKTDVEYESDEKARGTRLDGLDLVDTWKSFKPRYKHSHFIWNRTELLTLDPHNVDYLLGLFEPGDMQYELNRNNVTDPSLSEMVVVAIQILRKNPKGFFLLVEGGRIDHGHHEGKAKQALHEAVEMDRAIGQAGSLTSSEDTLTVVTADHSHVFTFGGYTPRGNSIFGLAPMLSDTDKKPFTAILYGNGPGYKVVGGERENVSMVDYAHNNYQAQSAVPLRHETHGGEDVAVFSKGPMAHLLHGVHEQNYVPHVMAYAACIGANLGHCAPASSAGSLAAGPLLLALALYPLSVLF
TNAP inh no acc: human TNAP enzyme inhibitors, primary screen, biochemical, luminescent, no phosphate acceptor, uHTS. Alkaline phosphatase, tissue-nonspecific isozyme (Homo sapiens), P05186. inhibition, % at 20 µM. AID 1012, 2008. purified TNAP, CDP-star luminescence, 30 min. 0.26% of 200,000 active;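 active = tissue-nonspecific alkaline phosphatase inhibition above about 50% at 20 µM in the single-dose screen, limit read from the data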
HMGR II inh: inhibitors of E. faecalis class II HMGR, primary screen, biochemical, Enterococcus faecalis | HMG-CoA reductase (Enterococcus faecalis, mvaE) | purified E. faecalis HMGR, NADPH absorbance 340 nm kinetic | inhibition, % at 10 µM | 0.41% of 190,000 active;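 active = inhibition above a set limit, the median over all tested compounds plus 3 SD, cut at about 9.5% in these data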;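 also: enzyme runs in reverse so mevalonate oxidation gives rising NADPH absorbance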
INS promoter inh: inhibitors of insulin promoter-driven GFP, primary screen, imaging, TRM-6 cells, eGFP reporter, cell count; reporter expression induced with tamoxifen; inhibition, % at 2 µM; 0.9% of 130,000 active; AID 1273, 2008;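 active = inhibition above the mean plus 3 SD, with well images judged a real hit on visual review, cut at about 60% in these data, passing the limit was not always enough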
TNAP act hiacc: TNAP activators at high phosphate acceptor level, primary screen, biochemical, luminescence, uHTS. Alkaline phosphatase, tissue-nonspecific isozyme (Homo sapiens), P05186. purified TNAP, CDP-star luminescence, 1 M DEA, 30 min; stronger effect = higher value; 0 = EDTA background, 1 = DMSO-only activity. activation factor at 20 µM. 200,000 tested, under 10 active;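 active = activation factor at least 2 at 20 µM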
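Test system – human TNAP · Doses – 20 µM single point · Incubation – 30 min, room temperature · Signal – luminescent substrate turnover signal · Read-out basis – activation factor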
Each line names hits and unclear results; the compound was inactive in the other large screens.

O=C(COC(=O)C1CC2C=CC1C2)Nc1ccccc1F (stereo unspecified)	none
NS(=O)(=O)c1cccnc1Nc1cccc(Cl)c1Cl	TNAP inh hiacc 50
CC(=O)Nc1ccc(-c2cn3cc(C)ccc3n2)cc1	none
CC(C)C(C(=O)O)N1C(=O)/C(=C/c2cccn2C)SC1=S (stereo unspecified)	none
O=c1[nH]c(=O)n(Cc2ccccc2)c2nc(-c3ccc(Oc4ccc(F)cc4)c([N+](=O)[O-])c3)n(CCO)c12	INS promoter inh 73.5
O=C(NCCc1ccc(F)cc1)N1CCOCC1	INS promoter inh 83.3
COCCCn1c(C)c(C(C)=O)cc(NC(=O)c2ccccc2)c1=O	HMGR II inh 10.6 (no result: INS promoter inh)
Cc1ccc(Cl)cc1N=C(N)N=C(N)N	HMGR II inh 15 (no result: INS promoter inh)
CCCCCN1N=C(C)CC1=O	INS promoter inh 66.7
O=C(c1ccc2c(Cl)c3c(nc2c1)CCCC3)N1CCC(N2CCCCC2)CC1	HMGR II inh 11
CCC(CC)NC(=O)c1cccc(Br)c1	INS promoter inh 88
COc1ccc2c(c1)CCc1c-2n[nH]c1C(=O)O	TNAP inh no acc 86.1
COc1cccc(/C=N/n2c(N)nc3ccccc32)c1OC	none
O=C1NC(=O)/C(=C/C(=O)N2CCOCC2)S1	HMGR II inh 13.5 (no result: INS promoter inh)
C=CCc1c(C)[nH]c(=O)[nH]c1=O	INS promoter inh 78
COc1ccc(OC)c2[nH]c(=O)c(CCNC(=O)c3ccc(S(=O)(=O)N(C)C)cc3)cc12	INS promoter inh 91
CCCc1nn(C)c(C(=O)Nc2ccccc2)c1Cl	none (no result: INS promoter inh)
C/C(=N\NC(=O)c1cccc(N/N=C(\C)c2ccco2)c1)c1ccco1	INS promoter inh 81.8
CCCCC(=O)Nc1ccc(NC(=O)c2ccc([N+](=O)[O-])cc2Cl)cc1OC	none
O=C(CSc1nnnn1Cc1ccccc1)NCC(=O)c1ccccc1	none
O=C(NNC(=O)C(O)(c1ccccc1)c1ccccc1)C1CC1	HMGR II inh 11 (no result: INS promoter inh)
COc1ccc(/C=N/n2c(N)nc3ccccc32)cc1OC	INS promoter inh 75
Cc1ccc(C(=O)N2CCOCC2)cc1Cl	none
CCN(CC)c1ccc(NC(=O)c2nc3nc(C)cc(C(F)F)n3n2)cc1	none (no result: INS promoter inh)
CCC(CC)NC(=O)Nc1cccc(C)c1C	none
CN(Cc1ccccc1)C(=O)CCSc1nc(-c2ccc3c(c2)OCO3)cc(C(F)(F)F)n1	none
COc1ccc(-c2[nH]ncc2CN2CCCO2)c(F)c1	TNAP inh no acc 64 (no result: INS promoter inh)
O=C(COc1nncc2ccccc12)Nc1ccc(F)c(F)c1	none
CCOC(=O)C1(Cc2ccccc2C)CCCN(Cc2ccc(NC(C)=O)cc2)C1 (stereo unspecified)	none (no result: INS promoter inh)
CC(C)CN1CCC(CN(C)Cc2nc(-c3cnccn3)no2)CC1	none (no result: INS promoter inh)
O=C(NCC1(N2CCOCC2)CCCCC1)c1cccc(S(=O)(=O)N2CCc3ccccc3C2)c1	none (no result: INS promoter inh)
Cc1n[nH]c(C)c1S(=O)(=O)N1CCN(c2ccccn2)CC1	TNAP inh no acc 58.9
CCS(=O)(=O)n1nc(-c2ccc(Cl)cc2)nc1SC	TNAP inh no acc 61.4, INS promoter inh 72.1
CCOC(=O)c1nn(-c2ccccc2F)c(C)c1C(C)=O	HMGR II inh 9.8
Clc1ccc2nc3ccccn3c2c1	none
CCCOc1ccc(/C=N/Nc2ccccc2[N+](=O)[O-])c(OCCC)c1	INS promoter inh 84
CC(C)CN(C)Cc1c(C(=O)N2CCc3ccccc3C2)nc2ccc(Cl)cn12	none (no result: INS promoter inh)
CCOC(=O)c1c(NC(=O)COc2ncnc3ccccc23)sc(C)c1CC	none (no result: INS promoter inh)
Cc1cccc(C(=O)O/N=C2/CC3CCC2(C)C3(C)C)c1 (stereo unspecified)	HMGR II inh 11.1
COc1ccc(OC)c(CC(NC(C)=O)C(=O)NC2CCN(c3cc(C)nc4ncnn34)CC2)c1 (stereo unspecified)	HMGR II inh 9.7 (no result: INS promoter inh)
O=C(CSc1nnc(Nc2ccccc2F)s1)Nc1cccc(S(=O)(=O)N2CCCCC2)c1	none
Cc1ccc(NC(=O)C2(c3ccccc3)CCOCC2)c([N+](=O)[O-])c1	none
CCCCOC(=O)Nc1cc(C(=O)OC)ccc1C(=O)OC	INS promoter inh 65.2
COc1ccc(-c2cc(-n3c(C(F)(F)F)nc4ccccc43)n(CCC#N)n2)cc1	HMGR II inh 12.9
Cc1ccc(-n2nc(CN3CCOCC3)c(-c3ccccc3)c2N)cc1Cl	none (no result: INS promoter inh)
CC(C)C(C(=O)O)N1C(=O)/C(=C/C=C/c2ccco2)SC1=S (stereo unspecified)	HMGR II inh 11
COc1ccc(-c2ncccc2O)cc1	none
O=C(NCc1ccccn1)C(=O)NCc1ccccn1	INS promoter inh 80
COc1ccc(/C=N/OCC(=O)Nc2ccc3c(c2)OCO3)c(OC)c1	none
O=C(COc1cccc([N+](=O)[O-])c1)N/N=C/c1ccco1	HMGR II inh 9.6 (no result: INS promoter inh)
NS(=O)(=O)c1cnccc1Nc1ccc(Cl)cc1	TNAP inh hiacc 90, TNAP inh no acc 87
COc1ccc(NC(=O)N2CCN(c3cccc(C(F)(F)F)c3)CC2)cc1	INS promoter inh 75.3
Cc1cc(NC(=O)c2ccc3c(c2)OCCO3)no1	none
O=C(CS(=O)(=O)c1ccccc1)Nc1nc(-c2ccc(F)cc2)cs1	INS promoter inh 75
O=C(O)c1cc(-c2cccs2)nc2cc3c(cc12)OCCO3	INS promoter inh 85.7
O=c1[nH][nH]c(-c2ccccc2O)c1C(C[N+](=O)[O-])c1cccc(Cl)c1 (stereo unspecified)	none
COc1ccccc1-c1nc(SCC(=O)O)n[nH]1	none
CC1(C(=O)CSc2nc3ccccc3[nH]2)CCC(=O)O1 (stereo unspecified)	none
COc1ccc(C(=O)NC(=S)N2CCOCC2)cc1OC	none (no result: INS promoter inh)
C/C(=N/NC(=O)CNC(=O)/C=C/c1ccco1)c1ccc(Cl)cc1	none (no result: INS promoter inh)
COC(=O)c1ccc(Cl)c(NC(=O)c2ccc(-c3ccccc3)cc2)c1	none (no result: INS promoter inh)
Cc1[nH][nH]c(=O)c1C(c1ccc(-c2ccc(Cl)cc2Cl)o1)c1c(C)[nH][nH]c1=O	HMGR II inh 10.5
CC(C)(C)NC(=O)COC(=O)/C=C/c1ccc(F)cc1	none (no result: INS promoter inh)
Cn1nnc2cc(C(=O)NC3CC3)ccc21	none
